Measurements: ChEMBL document CHEMBL4725358 (J Med Chem, 2020)
Active and inactive are the calls of the source. No cut-off for these calls is given here.

What was measured:
[1] = molecular target: Putative P2Y purinoceptor 10 (Mus musculus, UniProt Q8BFU7); assay: Agonist activity at mouse P2Y10 expressed in HEK293 cells co-transfected with AP-TGFalpha/Galphaq/i1 assessed as induction of ectodomain shedding of membrane bound AP-TGFalpha after 1 hr by p-NPP substrate based microplate reader analysis; format: cell-based
Outline: (§1)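 Run the same way as the GPR34 shedding assay, but with a mouse P2Y10 expression vector in HEK293 cells alongside AP-TGFα and chimeric Gα. Receptor-specific AP-TGFα release was found by subtracting the empty-vector background. EC50 and Emax came from concentration-response curves. Mean and SEM of 3−8 independent experiments.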

[2] = molecular target: Putative P2Y purinoceptor 10 (Mus musculus) (UniProt Q8BFU7); assay: Agonist activity at mouse P2Y10 expressed in HEK293 cells co-transfected with AP-TGFalpha/Galphaq/i1 assessed as induction of ectodomain shedding of membrane bound AP-TGFalpha after 1 hr by p-NPP substrate based microplate reader analysis relative to control; format: cell-based; outline: as §1
[3] = molecular target: T1, G protein-coupled receptor 34a (Danio rerio, UniProt Q6XCC7); assay: Agonist activity at zebrafish GPR34 type a expressed in HEK293 cells co-transfected with AP-TGFalpha/Galphaq/i1 assessed as induction of ectodomain shedding of membrane bound AP-TGFalpha after 1 hr by p-NPP substrate based microplate reader analysis; format: cell-based
T1 sequence (Q6XCC7 whole entry): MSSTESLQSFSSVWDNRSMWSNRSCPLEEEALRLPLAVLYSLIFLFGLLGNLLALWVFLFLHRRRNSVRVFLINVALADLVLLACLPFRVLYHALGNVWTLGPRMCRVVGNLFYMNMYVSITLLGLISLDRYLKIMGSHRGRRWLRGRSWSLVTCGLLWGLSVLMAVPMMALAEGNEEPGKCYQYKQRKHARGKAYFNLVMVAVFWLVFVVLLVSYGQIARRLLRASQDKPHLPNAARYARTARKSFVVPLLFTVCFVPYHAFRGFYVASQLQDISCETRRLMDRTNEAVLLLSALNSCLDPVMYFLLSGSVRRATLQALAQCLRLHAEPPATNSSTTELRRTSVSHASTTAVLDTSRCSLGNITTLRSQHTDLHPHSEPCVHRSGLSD

[4] = molecular target: T2, G protein-coupled receptor 34a (Danio rerio) (UniProt Q6XCC7); assay: Agonist activity at zebrafish GPR34 type a expressed in HEK293 cells co-transfected with AP-TGFalpha/Galphaq/i1 assessed as induction of ectodomain shedding of membrane bound AP-TGFalpha after 1 hr by p-NPP substrate based microplate reader analysis relative to control; format: cell-based
T2 sequence (whole entry): T1 sequence (Q6XCC7 whole entry)

[5] = molecular target: T3, G protein-coupled receptor 34b (Danio rerio, UniProt B0S6P9); assay: Agonist activity at zebrafish GPR34 type b expressed in HEK293 cells co-transfected with AP-TGFalpha/Galphaq/i1 assessed as induction of ectodomain shedding of membrane bound AP-TGFalpha after 1 hr by p-NPP substrate based microplate reader analysis; format: cell-based
T3 sequence (B0S6P9 whole entry): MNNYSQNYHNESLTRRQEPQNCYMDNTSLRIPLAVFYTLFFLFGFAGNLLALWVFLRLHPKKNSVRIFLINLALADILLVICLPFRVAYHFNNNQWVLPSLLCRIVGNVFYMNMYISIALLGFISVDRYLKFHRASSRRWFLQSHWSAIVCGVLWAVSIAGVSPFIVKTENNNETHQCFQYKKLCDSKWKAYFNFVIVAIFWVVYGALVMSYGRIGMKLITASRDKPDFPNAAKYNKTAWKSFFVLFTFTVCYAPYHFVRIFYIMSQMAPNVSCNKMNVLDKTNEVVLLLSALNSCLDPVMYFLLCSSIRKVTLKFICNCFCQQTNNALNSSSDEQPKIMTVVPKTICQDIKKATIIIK

[6] = molecular target: T4, G protein-coupled receptor 34b (Danio rerio) (UniProt B0S6P9); assay: Agonist activity at zebrafish GPR34 type b expressed in HEK293 cells co-transfected with AP-TGFalpha/Galphaq/i1 assessed as induction of ectodomain shedding of membrane bound AP-TGFalpha after 1 hr by p-NPP substrate based microplate reader analysis relative to control; format: cell-based
T4 sequence (whole entry): T3 sequence (B0S6P9 whole entry)

[7] = molecular target: Probable G-protein coupled receptor 34 (Mus musculus) (UniProt Q9R1K6); assay: (§2) Agonist activity at mouse GPR34 expressed in HEK293 cells co-transfected with AP-TGFalpha/Galphaq/i1 assessed as induction of ectodomain shedding of membrane bound AP-TGFalpha after 1 hr by p-NPP substrate based microplate reader analysis; format: cell-based
Outline: (§3)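 HEK293 cells transiently transfected with AP-TGFα, chimeric Gα and mouse GPR34 vectors, then treated with compound. Empty-vector cells (AP-TGFα plus chimeric Gα) served as background. Receptor-specific AP-TGFα release was taken after subtracting that background, and concentration-response curves gave EC50 and Emax. Mean and SEM of 3−8 independent experiments.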

[8] = molecular target: Probable G-protein coupled receptor 34 (Mus musculus, UniProt Q9R1K6); assay: as §2; format: cell-based; outline: as §3
[9] = molecular target: Probable G-protein coupled receptor 34 (Mus musculus) (UniProt Q9R1K6); assay: Agonist activity at mouse GPR34 expressed in HEK293 cells co-transfected with AP-TGFalpha/Galphaq/i1 assessed as induction of ectodomain shedding of membrane bound AP-TGFalpha after 1 hr by p-NPP substrate based microplate reader analysis relative to control; format: cell-based; outline: as §3
[10] = molecular target: Probable G-protein coupled receptor 34 (Mus musculus) (UniProt Q9R1K6); assay: Agonist activity at mouse GPR34 expressed in HEK293 cells co-transfected with AP-TGFalpha/Galphaq/i1 assessed as induction of ectodomain shedding of membrane bound AP-TGFalpha after 1 hr by p-NPP substrate based microplate reader analysis relative to positive control; format: cell-based; outline: as §3
[11] = molecular target: Putative P2Y purinoceptor 10 (Mus musculus) (UniProt Q8BFU7); assay: Agonist activity at mouse P2Y10 expressed in HEK293 cells co-transfected with AP-TGFalpha/Galphaq/i1 assessed as induction of ectodomain shedding of membrane bound AP-TGFalpha after 1 hr by p-NPP substrate based microplate reader analysis relative to positive control; format: cell-based; conditions: filed as agonist; outline: as §1
[12] = molecular target: Probable G-protein coupled receptor 34 (Mus musculus) (UniProt Q9R1K6); assay: Agonist activity at mouse GPR34 expressed in HEK293 cells co-transfected with Galphaq/i1 assessed as increase in calcium influx by calcium 5 dye based FLIPR assay; format: functional, cell-based
Outline: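 Mouse GPR34-expressing HEK293 cells were monitored for calcium influx after compound was added at 100 nM or 10 nM. Each run was done in triplicate and reported as mean and S.D.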

[13] = molecular target: Probable G-protein coupled receptor 34 (Homo sapiens, UniProt Q9UPC5); assay: Agonist activity at human GPR34 expressed in HEK293 cells co-transfected with AP-TGFalpha/Galphaq/i1 assessed as induction of ectodomain shedding of membrane bound AP-TGFalpha after 1 hr by p-NPP substrate based microplate reader analysis; format: cell-based
Probable G-protein coupled receptor 34 (Homo sapiens, UniProt Q9UPC5), sequence (Q9UPC5 whole entry, the tested form may be a part): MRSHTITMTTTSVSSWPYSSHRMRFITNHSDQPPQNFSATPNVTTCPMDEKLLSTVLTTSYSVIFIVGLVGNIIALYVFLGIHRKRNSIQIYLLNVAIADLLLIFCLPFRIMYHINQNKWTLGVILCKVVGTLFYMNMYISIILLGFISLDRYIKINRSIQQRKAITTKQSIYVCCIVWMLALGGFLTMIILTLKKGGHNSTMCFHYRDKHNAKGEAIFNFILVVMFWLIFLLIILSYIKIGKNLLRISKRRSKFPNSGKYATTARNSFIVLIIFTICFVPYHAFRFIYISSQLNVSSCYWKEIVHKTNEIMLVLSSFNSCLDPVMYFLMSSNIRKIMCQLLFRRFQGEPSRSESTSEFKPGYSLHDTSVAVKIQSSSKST

Probable G-protein coupled receptor 34 (Mus musculus), sequence (Q9R1K6 whole entry, the tested form may be a part): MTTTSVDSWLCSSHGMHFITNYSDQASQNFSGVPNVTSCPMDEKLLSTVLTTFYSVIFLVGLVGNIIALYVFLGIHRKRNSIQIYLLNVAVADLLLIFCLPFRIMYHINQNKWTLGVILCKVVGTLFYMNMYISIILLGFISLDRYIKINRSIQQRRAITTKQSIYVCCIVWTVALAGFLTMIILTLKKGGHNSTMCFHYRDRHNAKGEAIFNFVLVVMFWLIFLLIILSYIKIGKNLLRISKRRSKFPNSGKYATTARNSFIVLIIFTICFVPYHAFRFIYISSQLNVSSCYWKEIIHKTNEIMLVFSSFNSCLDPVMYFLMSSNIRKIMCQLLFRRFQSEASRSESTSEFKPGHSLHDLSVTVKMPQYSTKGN
Putative P2Y purinoceptor 10 (Mus musculus), sequence (Q8BFU7 whole entry, the tested form may be a part): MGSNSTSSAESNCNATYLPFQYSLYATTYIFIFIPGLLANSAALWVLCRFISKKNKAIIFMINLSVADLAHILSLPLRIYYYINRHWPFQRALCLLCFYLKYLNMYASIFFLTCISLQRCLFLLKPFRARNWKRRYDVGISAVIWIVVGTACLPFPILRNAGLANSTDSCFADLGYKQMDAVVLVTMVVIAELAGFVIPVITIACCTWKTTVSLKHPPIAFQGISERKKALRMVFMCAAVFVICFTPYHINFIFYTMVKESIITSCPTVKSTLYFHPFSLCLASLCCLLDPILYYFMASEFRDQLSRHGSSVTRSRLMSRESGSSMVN
Putative P2Y purinoceptor 10, sequence (Q8BFU7 whole entry, the tested form may be a part): as above
Probable G-protein coupled receptor 34 (Mus musculus, UniProt Q9R1K6), sequence (Q9R1K6 whole entry, the tested form may be a part): as the sequence (Q9R1K6 whole entry, the tested form may be a part) above

EC50 [1] [µM] | Emax [2] [%] | pEC50 [7] | EC50 ([8]; hek293) | Emax [9] | fold change (FC) [10] | fold change (FC) [11] | Activity [12] | EC50 ([8]; read-out: EC50) [µM] | fold change (FC) ([10]; filed as agonist) | Activity ([12]; filed as agonist) | EC50 [13] [µM] | SMILES | EC50 [3] [µM] | Emax [4] [%] | EC50 [5] [µM] | Emax [6] [%]
0.012 | 11.1 | inactive | Not Active | inactive | inactive | 0.14 | inactive | – | – | – | – | CCCCCCCCCCCOc1ccccc1CCC(=O)O[C@H]1CCOC[C@@H]1OP(=O)(O)OC[C@H](N)C(=O)O | – | – | – | –
0.001 | 10.6 | – | – | 10.3% | – | 1.7 | – | 0.00083 | 100 | Active | 0.00075 | CCCCCCCCCCCOc1ccccc1CCC(=O)O[C@@H]1CCOC[C@H]1OP(=O)(O)OC[C@H](N)C(=O)O | 0.51 | 14 | 0.012 | 25

SMILES | EC50 [1] [µM] | Emax [2] [%] | pEC50 [7] | EC50 ([8]; hek293) | Emax [9] | fold change (FC) [10] | fold change (FC) [11] | Activity [12] | EC50 ([8]; read-out: EC50) [µM] | fold change (FC) ([10]; filed as agonist) | Activity ([12]; filed as agonist) | EC50 [13] [µM] | EC50 [3] [µM] | Emax [4] [%] | EC50 [5] [µM] | Emax [6] [%]
CCCCCCCC/C=C\CCCCCCCC(=O)OC[C@@H](O)COP(=O)(O)OC[C@H](N)C(=O)O | 0.02 | 13.6 | – | – | – | – | – | – | – | – | – | – | 0.13 | 22.1 | 0.0035 | 25.1
